Entries after “also recorded” stand apart in the source; their conditions may differ. Bridge positions count the residues as written; N and C are the ends. Peptide text beside a SMILES is read from it.
Experiments:
MDCK-II cell monolayers [1] = test: Inhibition of junction resealing in MDCK cell monolayers; format: cell-based, canine; conditions: peptide 1.0 mM apical and basolateral, TEER, 5- and 6-h time points
MDCK-II cell monolayers [2] = test: Direct junction modulation of intact MDCK cell monolayers; format: cell-based, canine; conditions: peptide 1.0 mM, Ca2+-sufficient buffer, 7- and 8-h time points
Method in brief: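 MDCK-II cells were seeded at 75,000 cells/well on 0.4 μm polyester Transwell membranes and grown 5–8 days, with starting TEER of 280–320 ohm.cm². Monolayers were washed in HBSS (25 mM glucose, 2 mM CaCl₂, 0.75 mM MgSO₄, 10 mM HEPES), with no Ca²⁺-free step. They were then exposed apically and basolaterally to test compound (1.0 mM) or none, and TEER was read hourly for 6–8 h by voltohmmeter.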

[3] = Peptide stability in rat plasma; format: in vitro ADME; conditions: rat plasma (NaHeparin)
Method in brief: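 Test compound in DMSO was spiked into heparinised rat plasma (final DMSO 0.6%) and shaken at 50 rpm at 37 °C for up to 8 or 72 h, about 2–3 half-lives. Samples were deproteinised with ACN:H₂O:EtOAc (6:1:1) and centrifuged at 17226 g. Remaining peptide was quantified by LC-MS/MS against a peptide internal standard, and half-life was calculated.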

blood-brain barrier [4] = test: In-situ rat brain perfusion, 14C-mannitol brain delivery; format: in vivo, Sprague-Dawley rats; conditions: peptide 1.0 mM, 240-s perfusion, then 240-s 14C-mannitol
Method in brief: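 Sprague-Dawley rats were anaesthetised i.p. with ketamine 100 mg/kg plus xylazine 5 mg/kg. Perfusion via a left common carotid cannula at 5.0 mL/min began right after cardiac puncture: 20-s saline, 240-s test compound (1.0 mM) or vehicle, 240-s ¹⁴C-mannitol, then 5-s saline wash. Perfusate was filter-sterilised and oxygenated (95% air/5% CO₂, 37 °C). Rectal temperature was held at 36.5 ± 0.5 °C.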

blood-brain barrier [5] = test: MRI of Gd-DTPA brain deposition after i.v. peptide; format: in vivo, Balb/c mice
blood-brain barrier [6] = test: NIRF imaging of IRdye800cw-PEG and R800 brain deposition; format: in vivo, mice; conditions: 0.01 mmol/kg peptide i.v., ex vivo brain-to-plasma fluorescence ratio
Method in brief: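 Mice received test compound 0.010 mmol/kg or PBS i.v. After 5 min, IRDye 800CW PEG (~25 kDa, 0.01 μmol/kg) and R800 (P-gp substrate, 0.032 μmol/kg) were given i.v. Mice were killed by cardiac perfusion of 10% formaldehyde 20 min after treatment. Brains were imaged ex vivo by near-infrared scanner, and ROI fluorescence per unit tissue was divided by fluorescence per μL blood at the same time point.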

blood-brain barrier [7] = conditions: completely reversed by 4 h following treatment; cited from earlier work
[8] = 0.01 mmol/kg i.v., AUC over 42 min, posterior, midbrain, anterior
[9] = 0.001, 0.0032, 0.01 mmol/kg i.v., 42-min session

half-life [3] | Molecule | inhibition of junction resealing compared to HBSS (MDCK-II cell monolayers [1]) | lowering of TEER of intact monolayers compared to HBSS (MDCK-II cell monolayers [2]) | passage of 14C-mannitol into rat brain compared to vehicle (blood-brain barrier [4]) | Gd-DTPA enhancement after 1-h peptide pretreatment (blood-brain barrier [5]; [8]) | Gd-DTPA enhancement after 2-h peptide pretreatment (blood-brain barrier [5]; [8]) | maximum enhancement of Gd-DTPA compared to background at 0 time point (blood-brain barrier [5]; 0.010 mmol/kg i.v., posterior region, Gd-DTPA 0.4 mmol/kg, 42-min MRI session) | duration of BBB modulation (Gd-DTPA) (blood-brain barrier [5]; 0.01 mmol/kg i.v., various pretreatment times, MRI) | AUC of Gd-DTPA deposition vs vehicle, anterior region (blood-brain barrier [5]; [9]) | AUC of Gd-DTPA deposition vs vehicle, midbrain (blood-brain barrier [5]; [9]) | AUC of Gd-DTPA deposition vs vehicle, posterior region (blood-brain barrier [5]; [9]) | increase in brain delivery of Gd-DTPA (blood-brain barrier [5]; following peptide treatment) | brain deposition of IRdye800cw-PEG, 5-min pretreatment (blood-brain barrier [6]) | duration for which BBB modulation was observed (blood-brain barrier [7])
2.4 h | CC(=O)N[C@@H](CO)C(=O)N[C@@H](Cc1c[nH]cn1)C(=O)N[C@@H](C)C(=O)N[C@H](C(=O)N[C@@H](C)C(=O)N[C@@H](CO)C(N)=O)C(C)C [HAV4] (Ac-SHAVAS-NH2) | significantly inhibited the resealing; also recorded: inhibited the junction resealing | lowered the TEER values significantly | significantly enhanced | did not produce any Gd-DTPA enhancement | did not produce any Gd-DTPA enhancement | up to fivefold | < 1 h | significantly higher than those of the vehicle group at all peptide doses examined | only treatment with 0.01 mmol/kg showed significant enhancement compared to vehicle | significantly higher than those of the vehicle group at all peptide doses examined | 3-4 fold | higher than in saline-treated controls | 
 | Ac-CDTPPVC-NH2 (disulfide 1-7 (inferred); SMILES CC(=O)N[C@H]1CSSC[C@@H](C(N)=O)NC(=O)[C@H](C(C)C)NC(=O)[C@@H]2CCCN2C(=O)[C@@H]2CCCN2C(=O)[C@H]([C@@H](C)O)NC(=O)[C@H](CC(=O)O)NC1=O) [ADTC5] |  |  |  |  |  |  |  |  |  |  |  |  | 2 h
